Only some compounds are listed: those with a hit (about 1.5% of all), similar ones and a draw of the others.
APJ antag = antagonists of human apelin receptor APJ, primary screen, CHO-K1 cells, beta-arrestin complementation, luminescence. P35414. inhibition, % at 20 µM. 330,000 compounds, 0.32% hits;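 active means inhibition above about 40% at 20 µM, limit read from the data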;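 further: cells challenged with 10 nM apelin-13 agonist together with compound; plate controls were apelin-13 plus DMSO wells for no effect and DMSO wells lacking apelin-13 for full effect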
CCR6 antagonist = CCR6 receptor antagonists, primary screen, cell-based, CHO-K1, luminescence, beta-arrestin, uHTS. C-C chemokine receptor type 6 (Homo sapiens), P51684. CHO-K1 CCR6 PathHunter beta-arrestin, CCL20-stimulated. inhibition, % at 20 µM. 340,000 compounds, 0.49% hits. AID 493098, 2011;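 active means compounds whose inhibition of the agonist-driven luminescence signal at 20 µM reaches about 50%, limit read from the data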;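 further: cells stimulated with CCL20 at 14 nM final; plate controls were DMSO with CCL20 for no effect and DMSO without agonist for full effect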
APJ agonist = agonists of human apelin receptor APJ, primary screen, CHO-K1 cells, PathHunter beta-arrestin, luminescence; P35414; 0% DMSO wells, 100% apelin; activation, % at 20 µM; 330,000 compounds, 0.11% hits; AID 2520, 2010;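 active means activation more than six SD over the plate average, tested at 20 µM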;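 further: 0% = DMSO alone and 100% = apelin-13 at 10 nM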
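Assay system: engineered CHO-K1 APJ arrestin reporter cells; Amount: 1000 CHO-K1 reporter cells seeded per well; Dosing: one dose, 20 µM compound, 1% DMSO; Times: compound stimulation 90 min at 25 °C, detection 60 min; Measured by: luminescent beta-gal fragment complementation, chemiluminescent substrate; Read-out: APJ–arrestin association signal; Controls: DMSO vs Apelin-13 10 nM.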
CXCR6 inh = CXCR6 receptor inhibitors, primary screen, cell-based, beta-arrestin, luminescence, CHO-K1 PathHunter, 1536-well. AID 602244, 2012. inhibition, % at 20 µM. 360,000 compounds, 0.36% hits. C-X-C chemokine receptor type 6 (Homo sapiens), O00574; in the data active means inhibition above about 34%, passing the limit was not always enough;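 further: antagonist mode with CXCL16 agonist at 10 nM final; 0% = 10 nM CXCL16 with DMSO and 100% = unstimulated wells without agonist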
Target sequence (O00574 whole entry, looked up): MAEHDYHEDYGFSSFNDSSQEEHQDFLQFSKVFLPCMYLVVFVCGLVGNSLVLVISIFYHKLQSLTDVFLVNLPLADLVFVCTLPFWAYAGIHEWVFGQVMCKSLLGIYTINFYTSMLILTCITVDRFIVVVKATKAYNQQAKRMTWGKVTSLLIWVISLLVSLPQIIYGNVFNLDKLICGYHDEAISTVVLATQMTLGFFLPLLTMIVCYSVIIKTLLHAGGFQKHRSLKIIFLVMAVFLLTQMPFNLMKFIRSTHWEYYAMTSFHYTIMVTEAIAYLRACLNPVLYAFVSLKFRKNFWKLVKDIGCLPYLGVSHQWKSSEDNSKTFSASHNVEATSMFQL
EBI2 block = EBI2 receptor antagonists, beta-arrestin recruitment, primary screen, cell-based, luminescence, 7a,25-OHC stimulation, uHTS. G-protein coupled receptor 183 (Homo sapiens), P32249. 7a,25-OHC stimulated. inhibition, % at 5 µM. 360,000 compounds, 0.81% hits; in the data active means inhibition above about 38%;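 further: enzyme fragment complementation signal reports receptor beta-arrestin coupling in cells; 0% = agonist plus DMSO wells and 100% = wells without agonist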
Target sequence (P32249 whole entry, looked up, the tested form may be a part): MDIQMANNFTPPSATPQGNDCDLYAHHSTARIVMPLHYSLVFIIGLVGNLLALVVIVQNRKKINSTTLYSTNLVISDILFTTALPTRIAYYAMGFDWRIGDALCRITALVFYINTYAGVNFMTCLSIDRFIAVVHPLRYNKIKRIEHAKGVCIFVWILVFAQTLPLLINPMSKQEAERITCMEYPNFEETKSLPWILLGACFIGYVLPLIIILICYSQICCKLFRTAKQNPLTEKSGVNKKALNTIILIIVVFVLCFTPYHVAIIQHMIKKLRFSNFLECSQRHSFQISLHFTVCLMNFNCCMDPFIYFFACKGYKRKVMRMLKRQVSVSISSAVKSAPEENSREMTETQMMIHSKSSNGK
EBI2 conf = EBI2 antagonist hit retest, beta-arrestin, confirmation, cell-based, single concentration, luminescence, 7a,25-OHC stimulation. shares compounds with EBI2 block. 7a,25-OHC antagonism. inhibition, % at 5 µM. 2,400 compounds, 29% hits. AID 651997, 2013;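 active means inhibition of at least 50%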
EBI2 agonist = EBI2 agonist activity of antagonist hits, confirmation, counter-screen for EBI2 antagonist project, cell-based, single concentration, agonist mode, luminescence. 2,400 tested, under 10 active. AID 652000, 2013. shares compounds with EBI2 block. EBI2-expressing cells, 60 min; 0% vehicle, 100% 7α,25-dihydroxycholesterol control. activation, % at 5 µM;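 active means activation of at least 50%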
bGal cs = E. coli beta-galactosidase enzyme inhibition, confirmation, counter-screen for EBI2 antagonist project, biochemical, luminescence, single concentration; shares compounds with EBI2 block; purified beta-galactosidase, luminescent Galacton Star, 15 min; inhibition, % at 5 µM; 2,400 compounds, 1% hits; AID 652176, 2013;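 active means replicate-average signal at least 3 plate SD below neutral wells, shown as high inhibition, flagging enzyme-inhibiting false positives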;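 further: 0% = DMSO wells with enzyme and 100% = wells lacking enzyme; higher means stronger loss of beta-gal luminescence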
Starred values were filed as active, the others as inactive; / = no result shown; ! = not confirmed by another sample.

SMILES | APJ antag | CCR6 antagonist | APJ agonist | CXCR6 inh | EBI2 block | EBI2 conf | EBI2 agonist | bGal cs
CC(C)(C)CNC(=O)c1cccc2c1C(=O)c1ccc(N3CCCC3)cc1S2(=O)=O | 1 | -2 | -1 | -5 | 54* | 61* | 1 | -7
CC1=C(C(=O)OCC2CCCO2)C(c2ccccc2OC(C)C)C2=C(CC(c3ccco3)CC2=O)N1 (centres undefined) | 12 | -2 | -6 | 13 | -2 | / | / | /
O=C1NC(=O)/C(=C/c2cccc([N+](=O)[O-])c2)N1 | 0 | 12 | -4 | 15 | 0 | / | / | /
CSc1ccc(C2=CC(=O)C[C@H](c3ccc(Cl)cc3)C2)cc1 | 3 | 17 | -4 | 6 | 67* | 52* | 2 | 5
CCn1cc(C(=O)NCCCO)c(=O)c2cc(F)c(N3CCN(C)CC3)cc21 | 13 | 9 | -1 | 6 | 4 | / | / | /
O=Cc1c(NCCc2ccc(F)cc2)c2ccccc2[nH]c1=O | 16 | 11 | 0 | 4 | 45* | 4 | -1 | -9
CCN(CC(=O)NCc1ccc(Cl)cc1)C(=O)CSc1ccc(Br)cc1 | 5 | -2 | 0 | 4 | 68* | 35 | 0 | 5
COc1ccccc1-c1cc(NC=O)c2ncc(-c3cccc(C(=O)N(C)C)c3)n2c1 | / | / | / | -5 | 75* | 40 | 0 | 8
CN1CCN(C(=O)c2cc3cc(F)ccc3[nH]2)CC1 | 7 | 8 | 0 | -2 | 12 | / | / | /
COC(=O)[C@H]1C[C@@]2(O)CN(S(=O)(=O)c3ccc(C)cc3)C[C@@]2(OC(=O)NCc2ccccc2)C[C@H]1C(=O)OC | / | / | / | -4 | -6 | / | / | /
O=C(N/C(=C/c1ccc(Cl)cc1)c1nc2ccccc2[nH]1)c1ccco1 | 8 | 6 | 0 | -2 | 0 | / | / | /
O=C1c2cccc3cccc(c23)C(=O)N1CCN1CCN(CC(O)COc2ccc3ccccc3c2)CC1 (centres undefined) | 10 | -1 | -3 | -2 | 49* | 19 | 0 | 4
O=C(NCc1ccccn1)c1ccccc1OCc1ccc(Cl)cc1Cl | -12 | 14 | 0 | 19 | 8 | / | / | /
COC(=O)Cn1cc(S(=O)(=O)NCc2ccc(C)cc2)c2cc([N+](=O)[O-])ccc21 | 3 | 16 | -3 | 9 | -9 | / | / | /
C[C@@H]1CN[C@H](CCO)/C1=C\c1ccccc1 | / | 8 | / | -2 | -8 | / | / | /
Cc1ccc(S(=O)(=O)N2CCN(C(=O)c3ccc(-n4cncn4)c([N+](=O)[O-])c3)CC2)c(C)c1 | / | / | / | -17 | 64* | 23 | 0 | -13
CCCCC1=CC2=CC(=O)C(C)(OC(=O)CC)C(=O)C2=CN1Cc1ccccc1 (centres undefined) | -26 | -10 | 17 | -11 | -10 | / | / | /
CCOC(=O)c1c(NC(=O)c2cccc(N3C(=O)CCC3=O)c2)sc(C)c1C | -10 | 1 | 1 | 6 | -11 | / | / | /
O=C(c1ccc2ccccc2c1)N1CCN(c2ccc([N+](=O)[O-])c(N3CCOCC3)c2)CC1 | -14 | 7 | -3 | -3 | 47* | 34 | 0 | 7
CCC(C)NC(=O)C1CCN(C(=O)c2ccccc2)CC1 (centres undefined) | 3 | 11 | 0 | 2 | 4 | / | / | /
COc1ccc(OC)c(C(=O)c2ccc(C(=O)Nc3ccc4ccccc4c3)cc2)c1 | 5 | 2 | -2 | 2 | 88* | 55* | -1 | -9
CCOC(=O)Nc1ccc(C(=O)/C=C/c2ccccc2)cc1 | 5 | 21 | -4 | -3 | 63* | 32 | 1 | 9
COc1ccc(NC(=O)c2ccc3c(c2)C(=O)N(CC2CCCO2)C3=O)cc1O (centres undefined) | -7 | -5 | -1 | -3 | 7 | / | / | /
O=C(C1CCCN1S(=O)(=O)c1ccc(Cl)cc1)N1CCN(c2ccccc2)CC1 (centres undefined) | 7 | 13 | -1 | 7 | 2 | / | / | /
CN(C(=O)c1ccc(C#N)cc1)c1nnc(-c2cnccn2)s1 | 7 | 13 | -6 | 4 | 5 | / | / | /
SMILES | APJ antag | CCR6 antagonist | APJ agonist | CXCR6 inh | EBI2 block | EBI2 conf | EBI2 agonist | bGal cs
COc1ccc2[nH]c(=O)c(C(c3nnnn3C3CCCCC3)N3CCN(C)CC3)cc2c1 (centres undefined) | -1 | 12 | -2 | -12 | -5 | / | / | /
CCOc1ccccc1CN1CCC(n2nccc2NC(=O)C2CCCC2)CC1 | 9 | 16 | -7 | 11 | -15 | / | / | /
NC(=O)c1cccc(-c2cnc3c(Nc4cccc(OC(F)(F)C(F)F)c4)nccn23)c1 | / | / | / | -7 | 45* | 42 | -2 | -9
Cc1ccc2oc(=O)c3cnn(CC(=O)N4CCCc5ccccc54)c3c2c1 | 6 | 4 | -1 | 7 | 53* | 22 | 0 | -14
CCCC(C)NC(=O)COc1ccc(Sc2ccc(OCC(=O)NC(C)CCC)cc2)cc1 (centres undefined) | -7 | 21 | 3 | 4 | 43* | 27 | 2 | -2
O=C(c1cc2ccccc2o1)N1CCN(S(=O)(=O)c2cccs2)CC1 | -13 | -7 | 0 | -6 | 59* | 53* | 1 | 0
COc1ccccc1N1CCN(C(=O)COc2ccc(C)cc2Br)CC1 | -8 | -20 | 0 | 5 | 50* | 16 | -1 | -11
Fc1ccc(/C=C\c2nccc3c2[nH]c2ccccc23)cc1 | -12 | 0 | 2 | -2 | 49* | 29 | -1 | -9
COCC(C)n1c(-c2ccc3c(c2)NC(=O)CO3)csc1=Nc1ccc(OC(F)F)cc1 (centres undefined) | 7 | 62*! | -4 | 26 | 58* | 58*! | 0 | 1
N#Cc1ccc(-c2ccc(F)cc2)nc1SCC(=O)Nc1sc2c(c1C#N)CCC2 | 9 | 15 | -1 | -1 | 53* | 33 | 2 | -16
CCc1ccc(/C=C2\SC(N3CCCC3)=NC2=O)cc1 | -13 | 1 | -3 | 5 | 73* | 40 | 1 | 9
COc1cccc(C(=O)N2CCN(C(=O)c3ccc(-c4ccccc4)cc3)CC2)c1OC | 13 | 4 | -1 | 3 | 78* | 48 | 1 | 10

Compound activity: PubChem, Sanford-Burnham Center for Chemical Genomics
